Blank lines part the entries; values can stand above or below the compound they belong to. The source made the active and inactive calls. No cut-off for these calls is given here.
Assays:
[1] = Cytotoxicity against human QSG7701 cells assessed as inhibition rate at 100 uM measured after 48 hrs by MTT assay; type: cell-based; details: read-out: INH
Method in brief: (§1)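 Normal liver cells were grown in DMEM with 10% FBS plus penicillin/streptomycin at 37 °C, 5% CO₂. They were seeded at 5 × 10⁵ cells/mL and incubated 24 h. Compounds from DMSO stock were added at final 50 or 100 µM (DMSO <1%), in triplicate, for 48 h. MTT was added for 4 h, formazan dissolved in DMSO, A495 read, and inhibition rate calculated.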

A549 = test: Antiproliferative activity against human A549 cells assessed as growth inhibition measured after 48 hrs by MTT assay; type: functional, cell-based; details: A549, 48 h
Method in brief: (§2)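 Compounds dissolved in DMSO and diluted in medium to final 0.5–50 µM (final DMSO <1%). Cells were grown in DMEM with 10% FBS, penicillin and streptomycin at 37 °C, 5% CO₂. They were seeded at 5 × 10⁵ cells/mL, incubated 24 h, then treated in triplicate per concentration for 48 h. MTT was added for 4 h, formazan dissolved in DMSO, absorbance read at 495 nm, and IC50 derived.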

HepG2 [2] = test: Antiproliferative activity against human HepG2 cells assessed as growth inhibition measured after 48 hrs by MTT assay; type: functional, cell-based; details: HepG2, 48 h; method in brief: as §2
[3] = Cytotoxicity against human QSG7701 cells assessed as inhibition rate at 50 uM measured after 48 hrs by MTT assay; type: cell-based; details: read-out: INH; method in brief: as §1
[4] = Cytotoxicity against human HL7702 cells assessed as inhibition rate at 100 uM measured after 48 hrs by MTT assay; type: cell-based, L02; details: read-out: INH; method in brief: as §1
[5] = Cytotoxicity against human HL7702 cells assessed as inhibition rate at 50 uM measured after 48 hrs by MTT assay; type: cell-based, L02; details: read-out: INH; method in brief: as §1
HCT-116 = test: Antiproliferative activity against human HCT116 cells assessed as growth inhibition measured after 48 hrs by MTT assay; type: functional, cell-based; details: HCT-116, 48 h; method in brief: as §2
[6] = target: RAF proto-oncogene serine/threonine-protein kinase (Homo sapiens) (UniProt P04049); test: Inhibition of Raf1 (unknown origin) at 50 uM
RAF proto-oncogene serine/threonine-protein kinase (Homo sapiens), sequence (P04049 whole entry): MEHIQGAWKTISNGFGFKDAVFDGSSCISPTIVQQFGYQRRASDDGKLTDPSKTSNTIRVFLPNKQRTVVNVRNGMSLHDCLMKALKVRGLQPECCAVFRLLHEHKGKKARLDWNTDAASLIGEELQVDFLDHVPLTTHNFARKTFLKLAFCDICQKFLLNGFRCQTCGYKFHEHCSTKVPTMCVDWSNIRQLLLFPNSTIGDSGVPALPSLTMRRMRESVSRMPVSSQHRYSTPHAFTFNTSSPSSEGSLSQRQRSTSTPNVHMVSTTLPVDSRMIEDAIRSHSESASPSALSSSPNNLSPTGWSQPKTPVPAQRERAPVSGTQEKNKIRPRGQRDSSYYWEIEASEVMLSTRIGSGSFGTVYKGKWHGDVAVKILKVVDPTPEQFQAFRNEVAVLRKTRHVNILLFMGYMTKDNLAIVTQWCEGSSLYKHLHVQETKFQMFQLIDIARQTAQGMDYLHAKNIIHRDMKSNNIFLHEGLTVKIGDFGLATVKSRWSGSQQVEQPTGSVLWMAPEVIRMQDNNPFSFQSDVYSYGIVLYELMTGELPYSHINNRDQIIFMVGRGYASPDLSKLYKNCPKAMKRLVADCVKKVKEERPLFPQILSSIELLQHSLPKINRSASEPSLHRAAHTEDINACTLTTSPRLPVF
Method in brief: (§3)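 Kinase-Glo Plus luminescent assay. Enzyme, substrate, ATP and compound were mixed in 25 mM HEPES pH 7.4 with 10 mM MgCl₂ and incubated 1 h at 30 °C. The reaction was stopped with an equal volume of Kinase-Glo Plus reagent. Luminescence reflects remaining ATP, inversely related to kinase activity, and is reported as percent inhibition at a single concentration.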

HepG2 [7] = test: Cell cycle arrest in human HepG2 cells assessed as cells at S phase at 10 uM measured after 48 hrs by flow cytometric analysis; type: functional
HepG2 [8] = test: Cell cycle arrest in human HepG2 cells assessed as cells at G2+M phase at 10 uM measured after 24 hrs by flow cytometric analysis; type: functional
HepG2 [9] = test: Induction of human HepG2 cells assessed as early apoptotic cells at 10 uM measured after 24 hrs by Annexin VFITC/PI assay; type: functional
HepG2 [10] = test: Cell cycle arrest in human HepG2 cells assessed as cells at S phase at 10 uM measured after 36 hrs by flow cytometric analysis; type: functional
HepG2 [11] = test: Induction of human HepG2 cells assessed as late apoptotic cells at 10 uM measured after 36 hrs by Annexin VFITC/PI assay; type: functional
HepG2 [12] = test: Cell cycle arrest in human HepG2 cells assessed as cells at G2+M phase at 10 uM measured after 48 hrs by flow cytometric analysis; type: functional
HepG2 [13] = test: Induction of human HepG2 cells assessed as early apoptotic cells at 10 uM measured after 48 hrs by Annexin VFITC/PI assay; type: functional
HepG2 [14] = test: Induction of human HepG2 cells assessed as late apoptotic cells at 10 uM measured after 24 hrs by Annexin VFITC/PI assay; type: functional
HepG2 [15] = test: Induction of human HepG2 cells assessed as late apoptotic cells at 10 uM measured after 48 hrs by Annexin VFITC/PI assay; type: functional
HepG2 [16] = test: Induction of human HepG2 cells assessed as late apoptotic cells at 10 uM measured after 12 hrs by Annexin VFITC/PI assay; type: functional
HepG2 [17] = test: Cell cycle arrest in human HepG2 cells assessed as cells at G0/G1 phase at 10 uM measured after 12 hrs by flow cytometric analysis; type: functional
[18] = target: Mitogen-activated protein kinase 8 (Homo sapiens) (UniProt P45983); test: Inhibition of JNK1 in human HepG2 cells assessed as c-Jun phosphorylation at 10 uM measured after 2 hrs by Western blot analysis; type: cell-based
Mitogen-activated protein kinase 8 (Homo sapiens), sequence (P45983 whole entry): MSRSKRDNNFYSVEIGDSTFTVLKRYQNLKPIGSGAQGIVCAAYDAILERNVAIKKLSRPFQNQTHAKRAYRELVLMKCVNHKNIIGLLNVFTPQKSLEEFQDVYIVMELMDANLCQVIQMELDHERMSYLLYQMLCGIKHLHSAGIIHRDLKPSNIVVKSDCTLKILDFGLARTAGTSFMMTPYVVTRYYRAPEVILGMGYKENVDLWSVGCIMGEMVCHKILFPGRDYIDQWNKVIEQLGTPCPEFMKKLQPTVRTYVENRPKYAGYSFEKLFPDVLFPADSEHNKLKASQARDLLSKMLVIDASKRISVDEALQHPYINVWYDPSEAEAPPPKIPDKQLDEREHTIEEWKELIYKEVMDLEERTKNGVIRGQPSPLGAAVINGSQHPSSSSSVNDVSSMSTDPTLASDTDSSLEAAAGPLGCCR
Method in brief: (§4)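 Cells were lysed on ice for 50 min in HEPES pH 7.9/KCl/EDTA/NP-40 buffer with Na₃VO₄, NaF and protease inhibitors. Protein was quantified by Coomassie, run on 15% SDS-PAGE and transferred to PVDF. Membranes were blocked in 5% milk for 2 h and probed with total/phospho ERK1/2 or c-Jun antibodies for 2 h at room temperature. Detection was by HRP secondary antibody and chemiluminescence.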

[19] = target: Mitogen-activated protein kinase 14 (Homo sapiens) (UniProt Q16539); test: Inhibition of p38-alpha (unknown origin) at 50 uM; method in brief: as §3
Mitogen-activated protein kinase 14 (Homo sapiens), sequence (Q16539 whole entry): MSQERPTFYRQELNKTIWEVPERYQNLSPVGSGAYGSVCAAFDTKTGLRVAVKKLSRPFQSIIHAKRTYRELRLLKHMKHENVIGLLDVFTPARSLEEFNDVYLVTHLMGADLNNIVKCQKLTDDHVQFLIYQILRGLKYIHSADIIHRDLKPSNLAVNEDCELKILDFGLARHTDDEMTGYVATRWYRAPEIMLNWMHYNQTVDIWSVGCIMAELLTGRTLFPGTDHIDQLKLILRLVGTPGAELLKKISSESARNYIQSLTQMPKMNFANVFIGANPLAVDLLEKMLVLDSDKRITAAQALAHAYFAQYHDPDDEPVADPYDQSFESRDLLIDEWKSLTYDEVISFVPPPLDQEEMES

HepG2 [20] = test: Cell cycle arrest in human HepG2 cells assessed as cells at G0/G1 phase at 10 uM measured after 48 hrs by flow cytometric analysis; type: functional
HepG2 [21] = test: Cell cycle arrest in human HepG2 cells assessed as cells at G0/G1 phase at 10 uM measured after 36 hrs by flow cytometric analysis; type: functional
HepG2 [22] = test: Cell cycle arrest in human HepG2 cells assessed as cells at S phase at 10 uM measured after 24 hrs by flow cytometric analysis; type: functional
HepG2 [23] = test: Induction of human HepG2 cells assessed as early apoptotic cells at 10 uM measured after 36 hrs by Annexin VFITC/PI assay; type: functional
[24] = target: RAF proto-oncogene serine/threonine-protein kinase (Homo sapiens) (UniProt P04049); test: Inhibition of Raf1 in human HepG2 cells assessed as ERK1/2 phosphorylation at 10 uM measured after 2 hrs by Western blot analysis; type: cell-based; details: in the assay text read “4 hrs” for “2 hrs”; method in brief: as §4
HepG2 [25] = test: Cell cycle arrest in human HepG2 cells assessed as cells at G2+M phase at 10 uM measured after 36 hrs by flow cytometric analysis; type: functional
HepG2 [26] = test: Cell cycle arrest in human HepG2 cells assessed as cells at G2+M phase at 10 uM measured after 12 hrs by flow cytometric analysis; type: functional
HepG2 [27] = test: Cell cycle arrest in human HepG2 cells assessed as cells at S phase at 10 uM measured after 12 hrs by flow cytometric analysis; type: functional
[28] = target: Mitogen-activated protein kinase 8 (Homo sapiens) (UniProt P45983); test: Inhibition of JNK1 (unknown origin) at 50 uM
Method in brief: (§5)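 Luminescent Kinase-Glo Plus assay. Enzyme, substrate, ATP and compound were mixed in pH 7.4 buffer containing 25 mM HEPES and 10 mM MgCl2, then incubated at 30 °C for 1 h. An equal volume of Kinase-Glo Plus reagent stopped the reaction before luminescence was read. Signal tracks remaining ATP and runs inversely to kinase activity; results are given as percent inhibition.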

HepG2 [29] = test: Induction of human HepG2 cells assessed as early apoptotic cells at 10 uM measured after 12 hrs by Annexin VFITC/PI assay; type: functional
[30] = target: Mitogen-activated protein kinase 3 (Homo sapiens) (UniProt P27361); test: Inhibition of ERK1 (unknown origin) at 50 uM; method in brief: as §5
Mitogen-activated protein kinase 3 (Homo sapiens), sequence (P27361 whole entry): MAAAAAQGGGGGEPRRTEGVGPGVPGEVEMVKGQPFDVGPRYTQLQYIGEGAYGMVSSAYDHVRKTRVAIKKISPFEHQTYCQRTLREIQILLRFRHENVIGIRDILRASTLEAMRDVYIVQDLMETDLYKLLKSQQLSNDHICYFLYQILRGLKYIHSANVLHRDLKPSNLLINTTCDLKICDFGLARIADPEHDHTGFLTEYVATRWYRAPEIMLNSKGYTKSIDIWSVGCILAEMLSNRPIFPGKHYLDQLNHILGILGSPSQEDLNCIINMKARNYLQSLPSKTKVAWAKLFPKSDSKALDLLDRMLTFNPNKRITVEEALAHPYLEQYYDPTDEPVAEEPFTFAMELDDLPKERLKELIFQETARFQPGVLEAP

[31] = target: Mitogen-activated protein kinase 8 (Homo sapiens) (UniProt P45983); test: Inhibition of JNK1 in human HepG2 cells assessed as inhibition of methyl methane sulfonate-induced c-Jun phosphorylation at 100 uM measured after 2 hrs by Western blot analysis; type: cell-based; method in brief: as §4
[32] = target: Mitogen-activated protein kinase 1 (Homo sapiens) (UniProt P28482); details: at 50 µM
Mitogen-activated protein kinase 1 (Homo sapiens), sequence (P28482 whole entry): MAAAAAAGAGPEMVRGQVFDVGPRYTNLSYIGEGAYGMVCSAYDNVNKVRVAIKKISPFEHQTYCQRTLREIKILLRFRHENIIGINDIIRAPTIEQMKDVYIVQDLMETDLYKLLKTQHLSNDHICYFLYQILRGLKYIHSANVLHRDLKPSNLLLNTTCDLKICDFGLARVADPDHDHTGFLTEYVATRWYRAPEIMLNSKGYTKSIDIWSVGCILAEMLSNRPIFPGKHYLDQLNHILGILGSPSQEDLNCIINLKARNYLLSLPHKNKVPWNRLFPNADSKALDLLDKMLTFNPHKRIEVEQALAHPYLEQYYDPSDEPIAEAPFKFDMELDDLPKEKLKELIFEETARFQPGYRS

HepG2 [33] = test: Cell cycle arrest in human HepG2 cells assessed as cells at G0/G1 phase at 10 uM measured after 24 hrs by flow cytometric analysis; type: functional

IC50 (A549): 14 µM
IC50 (HepG2 [2]): 9.7 µM
IC50 (HCT-116): 25.4 µM
Compound: O=C(Nc1cccc(Cl)c1)Nc1ccc(-c2cc(=O)c3ccccc3o2)c(Cl)c1
cytotoxicity at 48 h, 100 µM [1]: 62.4%
cytotoxicity at 48 h, 50 µM [3]: 48.9%
cytotoxicity at 48 h, 100 µM [4]: 47.1%
cytotoxicity at 48 h, 50 µM [5]: 26.8%

IC50 (A549): 4.5 µM
IC50 (HepG2 [2]): 5 µM
inhibition [6]: 101%
IC50 (HCT-116): 2.3 µM
Compound: CNC(=O)c1cc(Oc2ccc(NC(=O)Nc3ccc(Cl)c(C(F)(F)F)c3)cc2)ccn1 [SORAFENIB]
cytotoxicity at 48 h, 100 µM [1]: 23.2%
cytotoxicity at 48 h, 50 µM [3]: 4.2%
cytotoxicity at 48 h, 100 µM [4]: 20.2%
cytotoxicity at 48 h, 50 µM [5]: 5.3%

IC50 (A549): 15.6 µM
IC50 (HepG2 [2]): 9.9 µM
IC50 (HCT-116): 8.6 µM
Compound: COc1ccc2oc(-c3ccc(NC(=O)Nc4ccc(Cl)c(Cl)c4)cc3Cl)cc(=O)c2c1
cytotoxicity at 48 h, 100 µM [1]: 42.5%
cytotoxicity at 48 h, 50 µM [3]: 13.2%
cytotoxicity at 48 h, 100 µM [4]: 77.9%
cytotoxicity at 48 h, 50 µM [5]: 66.4%

IC50 (A549): > 50 µM
IC50 (HepG2 [2]): 8.3 µM
inhibition [18]: inactive
inhibition [19]: 13.5%
inhibition [24]: Active
inhibition [6]: 65.6%
inhibition [28]: 67.4%
inhibition [30]: inactive
inhibition [31]: Active
inhibition [32]: inactive
IC50 (HCT-116): 28.7 µM
Compound: CCc1ccc2oc(-c3ccc(NC(=O)Nc4ccc(Cl)cc4)cc3Cl)cc(=O)c2c1
Activity (HepG2 [7]): 20.57%
cytotoxicity at 48 h, 100 µM [1]: 31.8%
Activity (HepG2 [8]): 9.38%
Activity (HepG2 [9]): 0.44%
Activity (HepG2 [10]): 24.69%
Activity (HepG2 [11]): 1.37%
Activity (HepG2 [12]): 13.43%
Activity (HepG2 [13]): 0.55%
Activity (HepG2 [14]): 1.2%
Activity (HepG2 [15]): 1.28%
Activity (HepG2 [16]): 1.22%
Activity (HepG2 [17]): 69.43%
cytotoxicity at 48 h, 50 µM [3]: 23.7%
Activity (HepG2 [20]): 52.83%
Activity (HepG2 [21]): 52.83%
Activity (HepG2 [22]): 21.77%
Activity (HepG2 [23]): 0.46%
Activity (HepG2 [25]): 9.14%
Activity (HepG2 [26]): 8.81%
Activity (HepG2 [27]): 19.92%
cytotoxicity at 48 h, 100 µM [4]: 28.3%
Activity (HepG2 [29]): 0.27%
cytotoxicity at 48 h, 50 µM [5]: 18.7%
Activity (HepG2 [33]): 62.29%

Compound: CN[C@@H]1C[C@H]2O[C@@](C)([C@@H]1OC)n1c3ccccc3c3c4c(c5c6ccccc6n2c5c31)C(=O)NC4
inhibition [28]: 96%
inhibition [30]: 99.4%

IC50 (A549): > 50 µM
IC50 (HepG2 [2]): 31.7 µM
IC50 (HCT-116): 24.2 µM
Compound: O=C(Nc1cccc(Cl)c1)Nc1ccc(-c2cc(=O)c3cc(F)ccc3o2)c(Cl)c1
cytotoxicity at 48 h, 100 µM [1]: 57.7%
cytotoxicity at 48 h, 50 µM [3]: 26.8%
cytotoxicity at 48 h, 100 µM [4]: 54.2%
cytotoxicity at 48 h, 50 µM [5]: 20.1%

IC50 (A549): 11 µM
IC50 (HepG2 [2]): 26.3 µM
IC50 (HCT-116): 9.6 µM
Compound: COc1ccc2oc(-c3ccc(NC(=O)Nc4cccc(Cl)c4)cc3Cl)cc(=O)c2c1
cytotoxicity at 48 h, 100 µM [1]: 30.1%
cytotoxicity at 48 h, 50 µM [3]: 15.9%
cytotoxicity at 48 h, 100 µM [4]: 40.6%
cytotoxicity at 48 h, 50 µM [5]: 35.7%

Reference: ChEMBL document CHEMBL2331396, “Exploration of 1-(3-chloro-4-(4-oxo-4H-chromen-2-yl)phenyl)-3-phenylurea derivatives as selective dual inhibitors of Raf1 and JNK1 kinases for anti-tumor treatment” (Bioorg Med Chem, 2013)
